Columns and labels:
[1] = test system: Escherichia coli; experiment: Ability to support the growth of Escherichia coli strain RWV193 from 100 uM stock solution was determined in growth response assay; format: functional
Outline: (§1)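 Disc growth-promotion assay on Escherichia coli K12 strains. Each strain was seeded in a soft nutrient agar overlay on nutrient agar plates. The overlay contained 0.1 mM deferriferrichrome A to make the plates iron deficient. Filter paper discs were each loaded with 10 μL of a 50–500 μM aqueous siderophore solution, with hydroxamate content checked by the ferric perchlorate reagent at 480 nm. Plates were incubated at 37 °C, and the diameter of the growth zone was scored at 12 and 24 h.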

[2] = test system: Escherichia coli; experiment: Ability to support the growth of Escherichia coli strain AN193 from 100 uM stock solution was determined in growth response assay; No growth around disc; format: functional, organism-based; outline: as §1
[3] = test system: Escherichia coli; experiment: Ability to support the growth of Escherichia coli strain BN3300 from 100 uM stock solution was determined in growth response assay; No growth around disc; format: functional, organism-based; outline: as §1
[4] = test system: Escherichia coli; experiment: Ability to support the growth of Escherichia coli strain RWB7 from 100 uM stock solution was determined in growth response assay; No growth around disc; format: functional, organism-based; outline: as §1
[5] = test system: Escherichia coli; experiment: Ability to support the growth of Escherichia coli strain BN3300 from 50 uM stock solution was determined in growth response assay; No growth around disc; format: functional, organism-based; outline: as §1
[6] = test system: Escherichia coli; experiment: Ability to support the growth of Escherichia coli strain RWB7 from 50 uM stock solution was determined in growth response assay; No growth around disc; format: functional, organism-based; outline: as §1
[7] = test system: Escherichia coli; experiment: Ability to support the growth of Escherichia coli strain AN193 from 50 uM stock solution was determined in growth response assay; No growth around disc; format: functional, organism-based; outline: as §1
[8] = test system: Escherichia coli; experiment: Ability to support the growth of Escherichia coli strain BNV3040 from 134 uM stock solution was determined in growth response assay; format: functional; outline: as §1
[9] = test system: Escherichia coli; experiment: Ability to support the growth of Escherichia coli strain RW 193 from 134 uM stock solution was determined in growth response assay; format: functional; outline: as §1
[10] = test system: Escherichia coli; experiment: Ability to support the growth of Escherichia coli strain BN3300 from 134 uM stock solution was determined in growth response assay; No growth around disc; format: functional, organism-based; outline: as §1
[11] = test system: Escherichia coli; experiment: Ability to support the growth of Escherichia coli strain RWB7 from 134 uM stock solution was determined in growth response assay; No growth around disc; format: functional, organism-based; outline: as §1
[12] = test system: Escherichia coli; experiment: Ability to support the growth of Escherichia coli strain AN193 from 134 uM stock solution was determined in growth response assay; No growth around disc; format: functional, organism-based; outline: as §1
[13] = test system: Escherichia coli; experiment: Ability to support the growth of Escherichia coli strain RW 193 from 130 uM stock solution was determined in growth response assay; No growth around disc; format: functional, organism-based; outline: as §1
[14] = test system: Escherichia coli; experiment: Ability to support the growth of Escherichia coli strain BNV3040 from 130 uM stock solution was determined in growth response assay; No growth around disc; format: functional, organism-based; outline: as §1
[15] = test system: Escherichia coli; experiment: Ability to support the growth of Escherichia coli strain BN3300 from 130 uM stock solution was determined in growth response assay; No growth around disc; format: functional, organism-based; outline: as §1
[16] = test system: Escherichia coli; experiment: Ability to support the growth of Escherichia coli strain RWB7 from 130 uM stock solution was determined in growth response assay; No growth around disc; format: functional, organism-based; outline: as §1
[17] = test system: Escherichia coli; experiment: Ability to support the growth of Escherichia coli strain RWV193 from 130 uM stock solution was determined in growth response assay; No growth around disc; format: functional, organism-based; outline: as §1
[18] = test system: Escherichia coli; experiment: Ability to support the growth of Escherichia coli strain AN193 from 130 uM stock solution was determined in growth response assay; No growth around disc; format: functional, organism-based; outline: as §1
[19] = test system: Escherichia coli; experiment: Ability to support the growth of Escherichia coli strain BNV3040 from 50&500 uM stock solution was determined in growth response assay; format: functional; outline: as §1
[20] = test system: Escherichia coli; experiment: Ability to support the growth of Escherichia coli strain RW 193 from 50&500 uM stock solution was determined in growth response assay; format: functional; outline: as §1
[21] = test system: Escherichia coli; experiment: Ability to support the growth of Escherichia coli strain BN3300 from 50&500 uM stock solution was determined in growth response assay; No growth around disc; format: functional, organism-based; outline: as §1
[22] = test system: Escherichia coli; experiment: Ability to support the growth of Escherichia coli strain RWB7 from 50&500 uM stock solution was determined in growth response assay; No growth around disc; format: functional, organism-based; outline: as §1
[23] = test system: Escherichia coli; experiment: Ability to support the growth of Escherichia coli strain AN193 from 50&500 uM stock solution was determined in growth response assay; No growth around disc; format: functional, organism-based; outline: as §1
[24] = test system: Escherichia coli; experiment: Ability to support the growth of Escherichia coli strain BNV3040 from 200 uM stock solution was determined in growth response assay; format: functional; outline: as §1
[25] = test system: Escherichia coli; experiment: Ability to support the growth of Escherichia coli strain BN3300 from 200 uM stock solution was determined in growth response assay; No growth around disc; format: functional, organism-based; outline: as §1
[26] = test system: Escherichia coli; experiment: Ability to support the growth of Escherichia coli strain RWB7 from 200 uM stock solution was determined in growth response assay; No growth around disc; format: functional, organism-based; outline: as §1
[27] = test system: Escherichia coli; experiment: Ability to support the growth of Escherichia coli strain RWV193 from 200 uM stock solution was determined in growth response assay; format: functional; outline: as §1
[28] = test system: Escherichia coli; experiment: Ability to support the growth of Escherichia coli strain BNV3040 from 380 uM stock solution was determined in growth response assay; No growth around disc; format: functional, organism-based; outline: as §1
[29] = test system: Escherichia coli; experiment: Ability to support the growth of Escherichia coli strain RW 193 from 380 uM stock solution was determined in growth response assay; No growth around disc; format: functional, organism-based; outline: as §1
[30] = test system: Escherichia coli; experiment: Ability to support the growth of Escherichia coli strain BN3300 from uM stock solution was determined in growth response assay; No growth around disc; format: functional, organism-based; outline: as §1
[31] = test system: Escherichia coli; experiment: Ability to support the growth of Escherichia coli strain RWB7 from 380 uM stock solution was determined in growth response assay; No growth around disc; format: functional, organism-based; outline: as §1
[32] = test system: Escherichia coli; experiment: Ability to support the growth of Escherichia coli strain AN193 from 380 uM stock solution was determined in growth response assay; No growth around disc; format: functional, organism-based; outline: as §1
[33] = test system: Escherichia coli; experiment: Ability to support the growth of Escherichia coli strain RWV193 from 380 uM stock solution was determined in growth response assay; No growth around disc; format: functional, organism-based; outline: as §1
[34] = test system: Escherichia coli; experiment: Ability to support the growth of Escherichia coli strain BNV3040 from 50 uM stock solution was determined in growth response assay; format: functional; outline: as §1
[35] = test system: Escherichia coli; experiment: Ability to support the growth of Escherichia coli strain RW 193 from 50 uM stock solution was determined in growth response assay; format: functional; outline: as §1
[36] = test system: Escherichia coli; experiment: Ability to support the growth of Escherichia coli strain AN193 from 50 uM stock solution was determined in growth response assay; format: functional; outline: as §1
[37] = test system: Escherichia coli; experiment: Ability to support the growth of Escherichia coli strain RWV193 from 50 uM stock solution was determined in growth response assay; format: functional; outline: as §1
[38] = test system: Escherichia coli; experiment: Ability to support the growth of Escherichia coli strain BN3300 from […] was determined in growth response assay; format: functional; outline: as §1

Compound: CC(=O)N(O)CCCNC(=O)CC(CC(=O)NCCCN(O)C(C)=O)C(=O)NCCCN(O)C(C)=O
- Inhibitory diameter [1]: 25 mm
- Inhibitory diameter [2]: Not toxic
- Inhibitory diameter [3]: Not toxic
- Inhibitory diameter [4]: Not toxic

Compound: CC(=O)N(O)CCCNC(=O)c1cccc(C(=O)NCCCN(O)C(C)=O)n1
- Inhibitory diameter [1]: 25 mm
- Inhibitory diameter [2]: Not toxic
- Inhibitory diameter [3]: Not toxic
- Inhibitory diameter [4]: Not toxic

Compound: FERRICHROME
- Inhibitory diameter [5]: Not toxic
- Inhibitory diameter [6]: Not toxic
- Inhibitory diameter [7]: Not toxic

Compound: CC(=O)N(O)CCCNC(=O)CN(CC(=O)NCCCN(O)C(C)=O)CC(=O)NCCCN(O)C(C)=O
- Inhibitory diameter [8]: 25 mm
- growth zone diameter [9]: 25 mm
- Inhibitory diameter [10]: Not toxic
- Inhibitory diameter [11]: Not toxic
- Inhibitory diameter [12]: Not toxic

Compound: CC(=O)N(O)CCCCCNC(=O)c1cc(C(=O)NCCCCCN(O)C(C)=O)cc(C(=O)NCCCCCN(O)C(C)=O)c1
- Inhibitory diameter [13]: Not toxic
- Inhibitory diameter [14]: Not toxic
- Inhibitory diameter [15]: Not toxic
- Inhibitory diameter [16]: Not toxic
- Inhibitory diameter [17]: Not toxic
- Inhibitory diameter [18]: Not toxic

Compound: CN(O)C(=O)CCCCCNC(=O)CC(CC(=O)NCCCCCC(=O)N(C)O)C(=O)NCCCCCC(=O)N(C)O
- Inhibitory diameter [19]: 25 mm
- growth zone diameter [20]: 25 mm
- Inhibitory diameter [21]: Not toxic
- Inhibitory diameter [22]: Not toxic
- Inhibitory diameter [23]: Not toxic

Compound: CC(=O)N(O)CCCNC(=O)CC(O)(CC(=O)NCCCN(O)C(C)=O)C(=O)O [SCHIZOKINEN]
- growth zone diameter [24]: 25 mm
- Inhibitory diameter [25]: Not toxic
- Inhibitory diameter [26]: Not toxic
- growth zone diameter [27]: 25 mm

Compound: CC(=O)N(O)CCCNC(=O)c1cc(C(=O)NCCCN(O)C(C)=O)cc(C(=O)NCCCN(O)C(C)=O)c1
- Inhibitory diameter [28]: Not toxic
- Inhibitory diameter [29]: Not toxic
- Inhibitory diameter [30]: Not toxic
- Inhibitory diameter [31]: Not toxic
- Inhibitory diameter [32]: Not toxic
- Inhibitory diameter [33]: Not toxic

Compound: CC(=O)N(O)CCCCCNC(=O)CC(O)(CC(=O)NCCCCCN(O)C(C)=O)C(=O)O [ARTHROBACTIN]
- growth zone diameter [34]: < 10 mm
- Inhibitory diameter [5]: Not toxic
- Inhibitory diameter [35]: < 10 mm
- Inhibitory diameter [6]: Not toxic
- growth zone diameter [36]: < 10 mm
- growth zone diameter [37]: < 10 mm

Compound: CC(=O)N(O)CCCCCNC(=O)c1cccc(C(=O)NCCCCCN(O)C(C)=O)n1
- Inhibitory diameter [1]: 25 mm
- Inhibitory diameter [2]: Not toxic
- Inhibitory diameter [3]: Not toxic
- Inhibitory diameter [4]: Not toxic

Compound: CC(=O)N(O)CCCC1NC(=O)C(CCCN(O)C(C)=O)NC1=O (centres undefined)
- growth zone diameter [34]: 25 mm
- Inhibitory diameter [5]: Not toxic
- Inhibitory diameter [35]: 25 mm
- Inhibitory diameter [6]: Not toxic
- growth zone diameter [36]: 25 mm
- growth zone diameter [37]: 25 mm

Compound: O=C(N[C@H]1COC(=O)[C@@H](NC(=O)c2cccc(O)c2O)COC(=O)[C@@H](NC(=O)c2cccc(O)c2O)COC1=O)c1cccc(O)c1O [ENTEROBACTIN]
- growth zone diameter [38]: 25 mm
